The subject of test [1] is Staphylococcus aureus. In words: Antibacterial activity against methicillin resistant Staphylococcus aureus subsp. aureus HPV107 (ATCC BAA-44) assessed as reduction in bacterial growth incubated for 6 to 8 hrs. It counts as functional, organism-based. The method, boiled down: (§1)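 Broth proliferation assay. S. aureus and MRSA grown in ATCC Medium 18, other pathogens in Brain Heart Infusion. Stagnant incubation at 37°C under breathable seal. OD600 read at mid-log (6-8 h) and corrected with bacteria-free baseline plates. EC50 by variable-slope nonlinear fit, at least triplicate.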

Test [2] concerns Enterobacter cloacae. Put plainly: Antibacterial activity against multidrug resistant Enterobacter cloacae subsp. cloacae CDC 442-68 (ATCC 13047) assessed as reduction in bacterial growth incubated for 6 to 8 hrs. The class given is functional, organism-based. The method, boiled down:
as §1

For test [3], the system named is Staphylococcus aureus. Put plainly: Antibacterial activity against methicillin susceptible Staphylococcus aureus subsp. aureus Seattle 1945 (ATCC 25923) assessed as reduction in bacterial growth incubated for 6 to 8 hrs.
The subject of test [4] is Staphylococcus aureus. In words: Bactericidal activity against Staphylococcus aureus subsp. aureus Seattle 1945 (ATCC 25923) at 4 times MIC up to 24 hrs by agar dilution method. It counts as functional, organism-based. In outline: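 Time-kill in ATCC Medium 18. […] Viable counts were taken at 0, 1, 2, 4, 6 and 24 h by dilution and plating on Medium 18 agar. Values are averages of triplicates.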

Test [5] deals with Klebsiella pneumoniae subsp. pneumoniae. In words: Antibacterial activity against multidrug resistant Klebsiella pneumoniae subsp. pneumoniae NCTC 9633 (ATCC 13883) assessed as reduction in bacterial growth incubated for 6 to 8 hrs. The class given is functional, organism-based. The method, boiled down:
as §1

The subject of test [6] is Pseudomonas aeruginosa. In words: Antibacterial activity against multidrug resistant Pseudomonas aeruginosa NCTC 10332 (ATCC 10145) assessed as reduction in bacterial growth incubated for 6 to 8 hrs. The class given is functional, organism-based. In outline:
as §1

Test [7] has as its system Enterococcus faecium. Put plainly: Antibacterial activity against multidrug resistant Enterococcus faecium NCTC 7171 (ATCC 19434) assessed as reduction in bacterial growth incubated for 6 to 8 hrs. The class given is functional, organism-based. In outline:
as §1

In test [8] the test system is Acinetobacter baumannii. Put plainly: Antibacterial activity against multidrug resistant Acinetobacter baumannii 2208 (ATCC 19606) assessed as reduction in bacterial growth incubated for 6 to 8 hrs. It counts as functional. In outline:
as §1

Test [9] relates to Staphylococcus aureus. Put plainly: Antibacterial activity against Staphylococcus aureus subsp. aureus Seattle 1945 (ATCC 25923) assessed as inhibition of visual growth after 24 hrs. The class given is functional. The method, boiled down:
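MIC assay in Tryptic Soy broth (ATCC Medium 18). An overnight culture was diluted 5-fold, grown 1 h at 37°C, then diluted to OD600 0.01 (~10⁷ CFU/ml). Compounds were added in DMSO at fixed final concentrations (e.g. vancomycin 1.2-2.2 µM).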

pEC50: −log10 of the molar value. ≈ marks a conversion by molar mass, not a printed value. Calls of active or inactive are those of the source. The calls are words filed in the database; no cut-off is given here.

A word on the pEC50: it is −log10 of the EC50, conventionally taken in molar units. Broadly, the MIC is the lowest concentration found to suppress growth.

In the case of `CN[C@@H](CC(C)C)C(=O)N[C@H]1C(=O)N[C@@H](CC(N)=O)C(=O)N[C@H]2C(=O)N[C@H]3C(=O)N[C@H](C(=O)N[C@@H](C(=O)O)c4cc(O)cc(O)c4-c4cc3ccc4O)[C@H](O)c3ccc(c(Cl)c3)Oc3cc2cc(c3O[C@H]2O[C@@H](CO)[C@H](O)[C@@H](O)[C@@H]2O[C@@H]2C[C@@](C)(N)[C@@H](O)[C@@H](C)O2)Oc2ccc(cc2Cl)[C@H]1O`, the pEC50 was 6.77 in test [1]; under 4.00 in test [2]; 6.70 in test [3]; under 4.00 in test [5]; 4.13 in test [6]; 6.52 in test [7]. Besides, in [8], the pEC50 is 4.77. Further, in test [4], the result was Active. Also, the minimum inhibitory concentration (MIC) in test [9] came out at 1.6 µM (≈ 2.32 µg/mL).

(Values after ChEMBL document CHEMBL3808280, “GroEL/ES inhibitors as potential antibiotics” (Bioorg Med Chem Lett, 2016).)
